According to ChEMBL document CHEMBL1127640, “Synthesis and evaluation of 7 alpha-iodo-5 alpha-dihydrotestosterone as a potential radioligand for androgen receptor” (J Med Chem, 1994):

Assays:
[1] = molecular target: T1, Progesterone receptor (Homo sapiens) (UniProt P06401); assay: Relative binding affinity for progesterone receptor in MCF-7 cell cytosol extract
T1 sequence (whole entry): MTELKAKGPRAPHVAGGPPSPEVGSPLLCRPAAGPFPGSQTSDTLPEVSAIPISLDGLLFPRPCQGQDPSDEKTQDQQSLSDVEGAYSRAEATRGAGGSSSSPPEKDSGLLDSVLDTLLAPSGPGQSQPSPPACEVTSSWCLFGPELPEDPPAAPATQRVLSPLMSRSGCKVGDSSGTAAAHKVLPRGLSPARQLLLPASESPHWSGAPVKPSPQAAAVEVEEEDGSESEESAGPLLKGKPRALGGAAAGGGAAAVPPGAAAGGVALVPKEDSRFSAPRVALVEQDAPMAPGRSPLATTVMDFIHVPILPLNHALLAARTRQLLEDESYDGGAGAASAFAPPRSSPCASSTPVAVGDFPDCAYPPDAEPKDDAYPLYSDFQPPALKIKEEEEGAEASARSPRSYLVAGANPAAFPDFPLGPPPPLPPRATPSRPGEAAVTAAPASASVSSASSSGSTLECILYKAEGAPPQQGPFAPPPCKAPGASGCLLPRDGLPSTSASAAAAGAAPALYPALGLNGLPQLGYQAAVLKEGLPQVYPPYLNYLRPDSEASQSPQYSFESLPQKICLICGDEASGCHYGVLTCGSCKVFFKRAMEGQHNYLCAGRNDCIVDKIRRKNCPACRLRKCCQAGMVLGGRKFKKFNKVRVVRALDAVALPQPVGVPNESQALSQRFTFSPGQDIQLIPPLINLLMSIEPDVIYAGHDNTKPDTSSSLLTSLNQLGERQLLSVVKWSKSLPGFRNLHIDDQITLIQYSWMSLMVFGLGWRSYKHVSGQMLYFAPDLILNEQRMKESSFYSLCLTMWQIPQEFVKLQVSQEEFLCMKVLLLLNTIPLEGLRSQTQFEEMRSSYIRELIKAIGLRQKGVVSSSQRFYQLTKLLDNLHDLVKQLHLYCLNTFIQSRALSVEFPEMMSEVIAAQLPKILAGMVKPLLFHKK

Rattus norvegicus = species on record: Rattus norvegicus; assay: Relative binding affinity for progesterone receptor in rat uterine cytosol extract; conditions: Uterus
In short: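 Tissue homogenized in molybdate-free TEGT buffer, and cytosol (105000g supernatant) used at 0.8–1.2 mg/mL protein. Incubation was 20 h at 4 °C with 1.0 nM [3H]R5020 (final) over a competitor range. Bound/free separated on Sephadex LH-20, then scintillation counting.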

SMILES	Binding [1]	Binding (Rattus norvegicus)
CC(=O)[C@H]1CC[C@H]2[C@@H]3CCC4=CC(=O)CC[C@]4(C)[C@H]3CC[C@]12C	100%	100%
C[C@@H]1CC2=CC(=O)CCC2[C@H]2CC[C@@]3(C)[C@@H](CC[C@@]3(O)/C=C/I)[C@H]12 (some centres not stated)	9.84%	12.3%
CC12CC[C@H]3[C@@H]([C@H](I)C[C@H]4CC(=O)CCC43C)[C@@H]1CCC2O (some centres not stated)	0.239%	1.12%
C[C@]1(O)CC[C@H]2[C@@H]3CCC4=CC(=O)CCC4=C3C=C[C@@]21C	98%	142%
C[C@]12CCC(=O)C[C@@H]1CC[C@@H]1[C@@H]2CC[C@]2(C)[C@@H](O)CC[C@@H]12	0.205%	1.26%
C[C@]12CC[C@H]3[C@@H](CCC4=CC(=O)CC[C@@]43C)[C@@H]1CC[C@@H]2O	0.112%	1.55%
